Read-outs that look alike come from different tables or passages of the source.
Tests used:
[1] = Hepatic vaniprevir concentration by core needle biopsy; type: in vivo, human; conditions: for concentration at 12 h / Kp at 6 h: human, liver, oral, mean; for concentration at 12 h: Liver concentration C12h, mean (one subject), 12 h post-dose day 4; for Kp at 6 h: Liver:plasma ratio C6h, 6 h post-dose day 4
Procedure, shortened: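 Genotype 1 chronic HCV patients (n=3), non-cirrhotic, treatment-experienced, fixed sequence: 600 mg twice daily days 1–3 and a single dose on day 4, then after at least 30 days off drug, 300 mg on the same schedule. Ultrasound-guided core needle biopsy of the right hepatic lobe 6 or 12 h after the day-4 dose. Tissue weighed, stored at −70°C, homogenized in human EDTA plasma, extracted liquid–liquid at acidic pH, then LC-MS/MS (0.1–200 µg/g). Liver/plasma ratio calculated.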

[2] = Plasma vaniprevir pharmacokinetics; type: in vivo, human; conditions: for AUC(0-t) / Cmax / Tmax / half-life / concentration at 12 h: human, plasma, oral
Procedure, shortened: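 Same patients and fixed-sequence regimen: 600 mg then 300 mg twice daily days 1–3, single dose on day 4, at least 30-day washout between periods. Day-4 plasma over the 12-h dosing interval. LC-MS/MS, linear 1–1,000 ng/ml, CV under 10%, accuracy within ±10.0%. AUC0–12, Cmax, C12h, Tmax and t½ derived using nominal times. Tmax as median (min–max), t½ as harmonic mean ±pseudo sd.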

HCV RNA = assay: Decline of HCV RNA in patients on vaniprevir; type: in vivo; conditions: genotype 1 chronic HCV patients
[3] = cited from earlier work; for AUC0–12: plasma
[4] = chimpanzees, 10 mg/kg oral, cited from earlier work
[5] = rat, dog and rhesus monkey; cited from earlier work
[6] = test system: liver organic anion-transporting polypeptides; conditions: cited from earlier work
[7] = 300 mg to 600 mg twice daily, day 4

CC[C@@H]1C[C@]1(NC(=O)[C@@H]1C[C@@H]2CN1C(=O)[C@H](C(C)(C)C)NC(=O)OCC(C)(C)CCCCc1cccc3c1CN(C3)C(=O)O2)C(=O)NS(=O)(=O)C1CC1 [vaniprevir]
concentration at 12 h ([1]; 300 mg, 300 mg twice daily): 29400 nM | Kp at 6 h ([1]; 300 mg, 300 mg twice daily): 166 | concentration at 12 h ([1]; 600 mg, 600 mg twice daily): 53700 nM | Kp at 6 h ([1]; 600 mg, 600 mg twice daily): 67.3 | Hepatic concentrations, 600 mg versus 300 mg twice daily regimen ([1]; mean liver concentrations at 6 and 12 h post-dose): twofold higher | Increase in plasma AUC0–12 with a twofold increase in dose [2, 7]: approximately fivefold | Increase in plasma C12h with a twofold increase in dose [2, 7]: approximately sevenfold | Increase in plasma Cmax with a twofold increase in dose [2, 7]: approximately fivefold | AUC(0-t) ([2]; 300 mg): 10.6 µM·h | Cmax ([2]; 300 mg): 2600 nM | Tmax ([2]; 300 mg): 2 h | half-life ([2]; 300 mg): 6.3 ± 1.4 h | concentration at 12 h ([2]; 300 mg, C12 h, plasma trough, day 4, 300 mg twice daily, n=3, arithmetic mean ±SD [CV%]): 160 nM | concentration at 12 h ([2]; 300 mg, Plasma concentration C12h, mean, mean (one subject, Table 1), 300 mg twice daily, 12 h post-dose day 4): 120 nM | AUC(0-t) ([2]; 600 mg): 59.5 µM·h | Cmax ([2]; 600 mg): 13500 nM | Tmax ([2]; 600 mg): 3 h | half-life ([2]; 600 mg): 3.6 ± 1 h | concentration at 12 h ([2]; 600 mg, C12 h, plasma trough, day 4, 600 mg twice daily, n=3, arithmetic mean ±SD [CV%]): 1110 nM | concentration at 12 h ([2]; 600 mg, Plasma concentration C12h, mean, mean (one subject, Table 1), 600 mg twice daily, 12 h post-dose day 4): 190 nM | Decline of HCV RNA by day 2 (HCV RNA; 300 mg twice daily): approximately 3 log | Decline of HCV RNA by day 2 (HCV RNA; 600 mg twice daily): approximately 4 log | Plasma vaniprevir Tmax ([3]; humans): 1.5 to 3 h | AUC0–12 ([3]; 300 mg twice daily): 5.15 µM/h | AUC0–12 ([3]; 600 mg twice daily): 23.36 µM/h | Maximum liver concentration ([4]; reached at 12 h after dosing): 31 µM | Plasma AUC0–24 [4]: 5.2 µM/h | Liver concentrations at 24 h post-dose [5]: 200 to 600 nM | Liver organic anion-transporting polypeptides transport in vitro [6]: saturated at high concentrations

— publication PMC4714953 (Antiviral therapy, 2015)
